The results in this text go back to ChEMBL document CHEMBL4340525, “Tumor-Targeted Delivery of 6-Diazo-5-oxo-l-norleucine (DON) Using Substituted Acetylated Lysine Prodrugs” (J Med Chem, 2019).

The nature of series [1]: AUC (0 to t) in CES1-deficient C57BL/6 mouse plasma implanted with mouse EL4 cells assessed as 6-diazo-5-oxo-L-norleucine level at 3.2 mg/kg, sc administered as single dose by LC-MS/MS analysis. The settings on record: in vivo. In kind it is ADME, organism-based. An outline of the steps:
(§1)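 Male and female C57BL/6 CES1-/- mice, 6–8 weeks old, carried flank EL4 tumours from SC injection of 1 × 10^6 cells in PBS. Dosing began at about 400 mm3 mean tumour volume. Each mouse got one SC dose of 3.2 mg/kg (1 mg/kg DON equivalent) in ethanol/Tween 80/saline 5:10:85. Plasma, jejunum and tumour were taken at set times, n = 3 per time point. Prodrug and dabsyl-derivatised DON were measured by LC-MS/MS. Noncompartmental analysis: Cmax and Tmax observed, AUClast by log-linear trapezoidal rule.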

Series [2] in a line: Cmax in CES1-deficient C57BL/6 mouse tumor implanted with mouse EL4 cells assessed as 6-diazo-5-oxo-L-norleucine level at 3.2 mg/kg, sc administered as single dose by LC-MS/MS analysis. The settings on record: in vivo. On the set-up: dose 3.2 mg/kg, route subcutaneous. In kind it is ADME, organism-based, Neoplasm. The essentials: as §1
Series [3] is described as follows: Prodrug conversion in human H69 cells suspended in human plasma assessed as 6-diazo-5-oxo-L-norleucine formation at 20 uM measured after 1 hr by LC-MS/MS analysis. In kind it is ADME, cell-based. As to conditions: nci-h69, 1 h. The essentials:
(§2)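 Cells were grown in RPMI 1640 with 10% FBS, washed in DPBS and resuspended in human plasma at 10 million cells/mL. After 5 min preincubation at 37 °C, compound was added at 20 µM final for 1 h. The mix was centrifuged at 10 000g and the washed pellet and plasma were quantified separately. DON was read by LC-MS/MS after dabsyl chloride derivatisation, intact prodrug directly. Standard curves were made in naive cells or plasma.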

The nature of series [4]: Stability of the compound in CES1-deficient C57BL/6 mouse plasma measured after 60 mins by UHPLC-MS analysis. In kind it is ADME, cell-free. As to conditions: 1 h.
Series [5] is described as follows: AUC (0 to t) in CES1-deficient C57BL/6 mouse jejunum implanted with mouse EL4 cells assessed as 6-diazo-5-oxo-L-norleucine level at 3.2 mg/kg, sc administered as single dose by LC-MS/MS analysis. In kind it is ADME, organism-based. As to conditions: in vivo. The essentials: as §1
For a further series, the target named is Histone deacetylase 2 (Homo sapiens, UniProt Q92769). Description: Stability of the compound assessed as recombinant human HDAC2-mediated compound hydrolysis by measuring parent compound remaining at 1 uM measured after 3 hrs by UHPLC-MS analysis. In kind it is ADME. An outline of the steps:
(§3)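 Compound at 1 µM was incubated at 37 °C with shaking in 50 mM MES pH 6 with 5 mM DTT. Recombinant human enzyme final levels: HDAC2 10 µg/mL, cathepsin B 1 µg/mL, cathepsin L 0.1 µg/mL, alone or cathepsins B+L combined. Aliquots were quenched in methanol with losartan at 0.25, 0.5, 1 and 3 h. Parent remaining by Q-TOF LC-MS.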

Series [6] is described as follows: Stability in human plasma suspended with human P493B cells at 20 uM measured after 1 hr by LC-MS/MS analysis. In kind it is ADME, cell-free. An outline of the steps:
as §2

The species entered for the next series is Homo sapiens. Description: Stability of the compound assessed as recombinant human cathepsin L/cathepsin B-mediated compound hydrolysis by measuring parent compound remaining at 1 uM measured after 3 hrs by UHPLC-MS analysis. An outline of the steps: as §3
A short description of series [7]: Tmax in CES1-deficient C57BL/6 mouse jejunum implanted with mouse EL4 cells assessed as 6-diazo-5-oxo-L-norleucine level at 3.2 mg/kg, sc administered as single dose by LC-MS/MS analysis. In kind it is ADME, organism-based. As to conditions: in vivo. An outline of the steps:
as §1

A short description of series [8]: Ratio of AUC (0 to t) in tumor to jejunum of CES1-deficient C57BL/6 mouse implanted with mouse EL4 cells assessed as 6-diazo-5-oxo-L-norleucine level at 3.2 mg/kg, sc administered as single dose by LC-MS/MS analysis. In kind it is ADME, organism-based. The settings on record: in vivo. The essentials: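 Tissue-to-tissue ratios of DON AUClast came from noncompartmental analysis. EL4-bearing CES1-/- C57BL/6 mice received one SC dose of 3.2 mg/kg (1 mg/kg DON equivalent) in ethanol/Tween 80/saline 5:10:85. Tumour, jejunum and plasma were sampled over time, n = 3 mice per time point. DON was read by LC-MS/MS after dabsyl chloride derivatisation.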

A short description of series [9]: Prodrug conversion in human plasma suspended with human DU4475 cells assessed as 6-diazo-5-oxo-L-norleucine formation at 20 uM measured after 1 hr by LC-MS/MS analysis. In kind it is ADME, cell-free. The essentials: as §2
The nature of series [10]: Cmax in CES1-deficient C57BL/6 mouse plasma implanted with mouse EL4 cells at 3.2 mg/kg, sc administered as single dose by LC-MS/MS analysis. In kind it is ADME, organism-based. The arrangement: dose 3.2 mg/kg, route subcutaneous. The essentials:
as §1

Series [11] can be described thus: AUC (0 to t) in CES1-deficient C57BL/6 mouse tumor implanted with mouse EL4 cells assessed as 6-diazo-5-oxo-L-norleucine level at 3.2 mg/kg, sc administered as single dose by LC-MS/MS analysis. In kind it is ADME, organism-based, Neoplasm. The settings on record: in vivo. The essentials:
as §1

The nature of series [12]: Drug level in human P493B cells suspended in human plasma assessed as tumor cell to plasma ratio by measuring 6-diazo-5-oxo-L-norleucine formation at 20 uM measured after 1 hr by LC-MS/MS analysis relative to 6-diazo-5-oxo-L-norleucine alone. In kind it is ADME, cell-based. An outline of the steps:
as §2

In another series the target is Cathepsin B (Homo sapiens, UniProt P07858). Description: Stability of the compound assessed as recombinant human cathepsin B-mediated compound hydrolysis by measuring parent compound remaining at 1 uM measured after 3 hrs by UHPLC-MS analysis. In kind it is ADME. An outline of the steps:
as §3

Series [13] is described as follows: Prodrug conversion in human DU4475 cells suspended in human plasma assessed as 6-diazo-5-oxo-L-norleucine formation at 20 uM measured after 1 hr by LC-MS/MS analysis. In kind it is ADME, cell-based. The settings on record: du-4475, 1 h. The essentials:
as §2

A short description of series [14]: Tmax in CES1-deficient C57BL/6 mouse tumor implanted with mouse EL4 cells at 3.2 mg/kg, sc administered as single dose by LC-MS/MS analysis. In kind it is ADME, organism-based, Neoplasm. An outline of the steps: as §1
Series [15] in a line: Tmax in CES1-deficient C57BL/6 mouse plasma implanted with mouse EL4 cells assessed as 6-diazo-5-oxo-L-norleucine level at 3.2 mg/kg, sc administered as single dose by LC-MS/MS analysis. In kind it is ADME, organism-based. The settings on record: in vivo. An outline of the steps:
as §1

A short description of series [16]: Cmax in CES1-deficient C57BL/6 mouse jejunum implanted with mouse EL4 cells at 3.2 mg/kg, sc administered as single dose by LC-MS/MS analysis. In kind it is ADME, organism-based. On the set-up: dose 3.2 mg/kg, route subcutaneous. The settings on record: in vivo, BLD = below limit of detection. The essentials: as §1
For another series, the target named is Procathepsin L (Homo sapiens, UniProt P07711). Description: Stability of the compound assessed as recombinant human cathepsin L-mediated compound hydrolysis by measuring parent compound remaining at 1 uM measured after 3 hrs by UHPLC-MS analysis. In kind it is ADME. The essentials:
as §3

Series [17] is described as follows: Stability in swine jejunum assessed as parent compound remaining at 20 uM measured after 1 hr by LC-MS/MS analysis. In kind it is ADME, tissue-based, Sus scrofa. As to conditions: pig. The essentials:
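Washed swine jejunum was diluted 10-fold in 0.1 M potassium phosphate buffer and probe-sonicated. Prodrug was spiked at 20 µM final and incubated 1 h at 37 °C with orbital shaking. Triplicate quench in acetonitrile with losartan internal standard. Percent parent remaining by LC-MS/MS peak-area ratio.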

Series [18] in a line: AUC in CES1-deficient C57BL/6 mouse jejunum implanted with mouse EL4 cells assessed as 6-diazo-5-oxo-L-norleucine level at 3.2 mg/kg, sc administered as single dose by LC-MS/MS analysis. The settings on record: in vivo.
Series [19] is described as follows: Drug level in human P493B cells suspended in human plasma assessed as tumor cell to plasma ratio by measuring 6-diazo-5-oxo-L-norleucine formation at 20 uM measured after 1 hr by LC-MS/MS analysis. In kind it is ADME, cell-based. The essentials:
as §2

By Tmax is commonly meant the time from dosing to the highest level.

Procathepsin L, sequence (P07711 whole entry): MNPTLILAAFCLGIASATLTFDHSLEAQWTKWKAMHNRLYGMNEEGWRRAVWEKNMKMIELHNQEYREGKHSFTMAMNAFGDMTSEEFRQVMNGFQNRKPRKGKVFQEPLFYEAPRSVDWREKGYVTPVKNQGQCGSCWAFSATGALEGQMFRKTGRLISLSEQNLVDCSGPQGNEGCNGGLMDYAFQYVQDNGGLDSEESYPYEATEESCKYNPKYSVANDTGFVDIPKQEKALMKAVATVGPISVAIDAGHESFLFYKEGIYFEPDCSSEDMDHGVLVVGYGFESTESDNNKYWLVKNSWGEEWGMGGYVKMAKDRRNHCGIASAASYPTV
Histone deacetylase 2, sequence (Q92769 whole entry): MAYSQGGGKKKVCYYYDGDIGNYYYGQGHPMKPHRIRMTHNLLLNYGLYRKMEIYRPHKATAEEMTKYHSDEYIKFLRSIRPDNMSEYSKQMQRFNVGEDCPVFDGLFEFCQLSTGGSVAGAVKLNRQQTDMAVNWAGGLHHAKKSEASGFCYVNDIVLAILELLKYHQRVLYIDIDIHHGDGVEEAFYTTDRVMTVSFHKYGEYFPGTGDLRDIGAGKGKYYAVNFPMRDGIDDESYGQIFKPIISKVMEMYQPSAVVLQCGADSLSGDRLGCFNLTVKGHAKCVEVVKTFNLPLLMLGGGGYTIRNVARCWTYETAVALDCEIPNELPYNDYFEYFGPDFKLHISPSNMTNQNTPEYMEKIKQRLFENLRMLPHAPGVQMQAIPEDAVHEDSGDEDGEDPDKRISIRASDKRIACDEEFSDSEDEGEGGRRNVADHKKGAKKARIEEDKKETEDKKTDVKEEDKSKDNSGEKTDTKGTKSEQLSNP

Turning to `CC(=O)NCCCC[C@H](NC(=O)C12CC3CC(CC(C3)C1)C2)C(=O)N[C@@H](CCC(=O)C=[N+]=[N-])C(=O)OC(C)C`, the AUCt in [1] was 1.06 µM·h; in [5] it was 0.45 nmol·h/g; in [11], 5.07 nmol·h/g. Further, the Cmax in [2] was 1.55 nmol/g; in series [10], 820 nM; in series [16], “Bld”. Moreover, the Drug metabolism in series [3] is 9.95 µM; in series [9], 0.25 to 0.5 µM; in [13] it was 11.8 µM. Besides, the Stability result in series [4] was “Stable”; at Histone deacetylase 2, above 95%; in series [6] it was “Stable”; in the series listed under Homo sapiens, 9%; on Cathepsin B, 64%; at Procathepsin L, 36%. Moreover, in [17], the Stability is listed as above 50%. Further, the Tmax in series [7], in series [14] and in series [15] was 30 min each time. In addition, in [8], the “Ratio AUC” value is reported as 11. The “fold change (FC)” value in series [12] is 55. Besides, the AUC in [18] amounted to 0.45 nmol·h/g. In series [19], the Ratio was 22.
